Data set [1] deals with advanced or metastatic solid tumors. The experiment in a line: Antitumor activity per RECIST v1.1. It counts as in vivo, human. Summed up:
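Open-label, single-arm, 3 + 3 dose-escalation lead-in. Adults with advanced or metastatic solid tumors that had progressed on standard therapy and had ≥1 lesion per RECIST v1.1. Test compound given once daily (16 or 20 mg) or 4 days on/3 days off (24 or 28 mg) in 21-day cycles until progression or toxicity. Response, DCR and PFS were assessed in all dosed patients, with 95% CI.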

The test system of data set [2] is patients with advanced solid tumors. Particulars: all patients; cited from earlier work.
A further data set relates to advanced solid tumors. Particulars: cited from earlier work.
Setting [3] is: one patient, germline PTEN mutation, metaplastic breast cancer, 20 mg o.d.

These results are taken from paper PMC12804367 (ESMO Open, 2025).

Read-outs that look alike come from different tables or passages of the source.

Take `C[C@]1(O)C[C@@](N)(c2ccc(-c3nc4n(c3-c3ccccc3)COc3ccncc3-4)cc2)C1` [TAS-117]: in data set [1] (all cohorts, 95% CI 1.3-3.5 months), the “Median PFS” value worked out at 2.7 months. Also, the DCR in data set [1] (all patients, 95% CI 18.4% to 67.1%) amounted to 41.2%. The “Patients with stable disease as best response” value in data set [1] (o.d. dosing, all at 20 mg) was “three”. In addition, the Best overall response result in data set [1] (setting [3]) is recorded as “stable disease”. The “Duration of stable disease / treatment, ongoing at data cut-off” value in data set [1] (setting [3]) is listed as 19.1 months. Moreover, in data set [1] (one patient, germline PTEN mutation, metaplastic breast cancer, ongoing), the “Duration of stable disease / treatment as of manuscript drafting” value is listed as above 3 years. The “Objective response (RECIST v1.1, investigator assessment)” value in data set [1] (patients assessed, n = 15, dose escalation (all-comers)) was “None and no patients having a confirmed response”. Further, in data set [2], the “Tolerability of 24-mg o.d. dose level” value was “intolerable skin toxicities”. In addition, the Objective responses in the data set with advanced solid tumors (PIK3CA-mutant endometrial cancer, 1 out of 16 patients) is reported as 6.3%; with advanced solid tumors (ovarian clear cell carcinoma, 3 out of 20 patients), 15%. The “Antitumor activity and safety” value in the data set with advanced solid tumors (patients with advanced solid tumors) was “preliminary antitumor activity and a manageable safety profile”.
